From ChEMBL document CHEMBL1641462, “Synthesis and in vivo evaluation of ¹⁸F-fluoroethyl GF120918 and XR9576 as positron emission tomography probes for assessing the function of drug efflux transporters” (Bioorg Med Chem, 2011)
The source made the active and inactive calls.

Legend:
Format in all cases: cell-based
Details in all cases: 7.4 M; tested as the 18F-labelled form
[1] = Increase of P-glycoprotein-mediated intracellular drug uptake expressed in human MES-SA/Dx5 cells at 7.4 MBq/ml after 120 mins by gamma counting in presence of 10 uM of N-(4-(2-(1,2,3,4-tetrahydro-6,7-dimethoxy-2- isoquinolinyl)ethyl)phenyl)-9,10-dihydro-5-fluoroethoxy-9- oxo-4-acridine carboxamide
Method in brief: (§1)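 MES-SA/Dx5 doxorubicin-resistant human uterine sarcoma cells grown in McCoy's 5A + 10% FCS at 37 °C, 5% CO2; monolayers (10^5 cells/well) incubated 120 min with 7.4 MBq/ml [18F]-tracer ± 10 µM inhibitor. Washed five times in cold PBS, lysed in 0.2 M NaOH, gamma counted, normalized to protein (%ICD/mg). Percent increase vs untreated cells; triplicate.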

[2] = (§2) Increase of P-glycoprotein-mediated intracellular drug uptake expressed in human MES-SA/Dx5 cells at 7.4 MBq/ml after 120 mins by gamma counting in presence of 10 uM of GF120918; method in brief: as §1
[3] = as §2, with “quinoline-3-carboxylic acid [2-(4-{2-[7-(2-fluoroethoxy)- 6-methoxy-3,4-dihydro-1H-isoquinolin-2-yl]ethyl}phenylc arbamoyl)-4,5-dimethoxyphenyl]amide” for “GF120918”; method in brief: as §1
[4] = Increase of P-glycoprotein-mediated intracellular drug uptake expressed in human MES-SA/Dx5 cells at 7.4 MBq/ml after 120 mins by gamma counting in presence of 10 uM of XR9576; method in brief: as §1

Measured: Drug uptake

COc1cc2c(cc1OC)CN(CCc1ccc(NC(=O)c3cccc4c(=O)c5cccc(OCCF)c5[nH]c34)cc1)CC2
active: all assays above

COc1cc(NC(=O)c2cnc3ccccc3c2)c(C(=O)Nc2ccc(CCN3CCc4cc(OC)c(OCCF)cc4C3)cc2)cc1OC
active: all assays above
